{"data": "Assay results gathered from unrelated publications", "target": "Death-associated protein kinase 3 (DAPK3, Homo sapiens, UniProt O43293)"}
{"SMILES": "O=c1[nH]c2ccccc2n1C1CCN(Cc2ccc(-c3[nH]c4cc5ncnc5cc4nc3-c3ccccc3)cc2)CC1", "observed": "cell-free assay", "tested at": "0.5 µM", "measurement": "remaining signal", "result": "106%"}
{"SMILES": "Cn1cc(-c2cccc(N3CCc4c(sc5c4CC(C)(C)C5)C3=O)c2CO)cc(Nc2ccncn2)c1=O", "observed": "enzyme activity", "action": "inhibitor", "tested at": "1 µM", "measurement": "inhibition", "result": "-6%"}
{"SMILES": "COc1ncccc1-c1cnn2ccc(N3CCN(C(=O)OC(C)C)CC3)nc12", "observed": "binding", "method": "competition with immobilised ligand", "tested at": "1 µM", "measurement": "remaining binding", "result": "98%"}
{"SMILES": "Nc1ncc(-c2nc(N3CCOCC3)nc(N3CCOCC3)n2)c(C(F)F)n1", "observed": "binding", "method": "competition with immobilised ligand", "tested at": "10 µM", "measurement": "remaining binding", "result": "80%"}
{"SMILES": "Cc1nn(C)cc1-c1nc2c(N3CCN(Cc4ccc(Cl)cc4)CC3)c(Cl)cnc2[nH]1", "observed": "binding", "method": "competition with immobilised ligand", "tested at": "1 µM", "measurement": "remaining binding", "result": "84%"}
{"SMILES": "Cn1cc(-c2cc(F)cc(N3CCn4c(cc5c4CCCC5)C3=O)c2CO)cc(Nc2ccc(N3CCN(C4COC4)CC3)cn2)c1=O", "observed": "enzyme activity", "action": "inhibitor", "tested at": "0.1 µM", "measurement": "inhibition", "result": "3%"}
{"SMILES": "CC(C)(C)c1cc(C=C(C#N)C#N)cc(Br)c1O", "observed": "enzyme activity", "action": "inhibitor", "tested at": "0.5 µM", "measurement": "remaining activity", "result": "96.4%"}
{"SMILES": "Cn1cncc1[C@](O)(COc1ccc(C#N)cc1-c1ccc(OC(F)(F)F)cc1)c1ccc(C#N)cc1", "observed": "cell-free assay", "method": "competition with immobilised ligand", "tested at": "1 µM", "measurement": "remaining binding", "result": "88%"}
